One series concerns MCF7. Kind of series: Cytotoxicity against human MCF7 cells after 72 hrs by sulforhodamine B assay. The format is functional, cell-based. The note with it: for IC50: MCF7, 72 h.
The nature of series [1]: (§1) Cytotoxicity against human KBVIN cells after 72 hrs by sulforhodamine B assay. Type of series: functional, cell-based.
The test system of series [2] is A549. Briefly: Cytotoxicity against human A549 cells after 72 hrs by sulforhodamine B assay. Type of series: functional, cell-based. The note with it: for IC50: A549, 72 h.
In another series the test system is KB. Briefly: Cytotoxicity against human KB cells after 72 hrs by sulforhodamine B assay. Type of series: functional, cell-based.
Another series deals with MDA-MB-231. Briefly: Cytotoxicity against human MDA-MB-231 cells after 72 hrs by sulforhodamine B assay. Type of series: functional, cell-based. The note with it: for IC50: MDA-MB-231, 72 h.
The subject of series [3] is A549. Briefly: Cytotoxicity against human A549 cells after 48 hrs by MTT assay. Type of series: functional, cell-based. The note with it: A549, 48 h.
Series [4] can be described thus: Hemolytic activity against New Zealand rabbit erythrocytes measured after 60 mins. The note with it: read-out: HD50. The format is ADME, cell-based, Oryctolagus cuniculus, Erythrocyte. Put shortly:
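Nonheparinized rabbit blood; erythrocytes washed three times in PBS pH 7.4, 10% suspension; compounds from 10 mM DMSO stock diluted in PBS to 5-500 μM; 100 μL suspension plus 1 mL sample, 37 °C 60 min with periodic stirring; centrifuged, supernatant A540; distilled water = 100% hemolysis, PBS blank subtracted; triplicate; HD50 = concentration giving 50% maximal hemolysis.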

In series [5] the test system is A549. Kind of series: Cell cycle arrest in human A549 cells assessed as accumulation at G1-phase at 2 uM after 24 hrs by propidium iodide staining based flow cytometric analysis (reference value: 46.6%). The format is functional.
Series [6] concerns A549. Kind of series: Induction of apoptosis in human A549 cells assessed as early apoptotic cells at 8 uM after 24 hrs by Annexin-V-FITC/propidium iodide staining based flow cytometric method (reference value: 1.43%). Type of series: functional.
Series [7] concerns A549. Kind of series: Cell cycle arrest in human A549 cells assessed as accumulation at G1-phase at 4 uM after 24 hrs by propidium iodide staining based flow cytometric analysis (reference value: 46.6%). Type of series: functional.
In series [8] the test system is A549. Kind of series: Induction of apoptosis in human A549 cells assessed as reduction in procaspase-3 level at 2 to 8 uM by Western blot analysis. Type of series: functional, cell-based. In outline:
(§2)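 A549 cells exposed 24 h; lysed in Tris-Cl pH 6.8/4% SDS/glycerol/β-mercaptoethanol/PMSF/aprotinin buffer, cleared 12000g 15 min 4 °C, protein by BCA; 10-15% SDS-PAGE, PVDF transfer, primary antibodies overnight 4 °C, HRP secondaries, ECL detection; Lam A as loading control.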

Series [9] concerns A549. Kind of series: Induction of apoptosis in human A549 cells assessed as increase in cleaved PARP level at 2 to 8 uM by Western blot analysis. Type of series: functional, cell-based. In outline: as §2
The test system of series [10] is A549. Kind of series: Induction of apoptosis in human A549 cells assessed as reduction in procaspase-8 level at 2 to 8 uM by Western blot analysis. Type of series: functional, cell-based. Put shortly: as §2
The subject of series [11] is A549. Briefly: Cell cycle arrest in human A549 cells assessed as accumulation at G1-phase at 8 uM after 24 hrs by propidium iodide staining based flow cytometric analysis (reference value: 46.6%). Type of series: functional.
For the next series, the species on record is Homo sapiens. The series is described as §1. Type of series: functional, cell-based.
In series [12] the test system is A549. Briefly: Induction of apoptosis in human A549 cells assessed as late apoptotic cells at 4 uM after 24 hrs by Annexin-V-FITC/propidium iodide staining based flow cytometric method (reference value: 2.97%). The format is functional.
Series [13] concerns A549. Kind of series: Induction of apoptosis in human A549 cells assessed as reduction in procaspase-9 level at 2 to 8 uM by Western blot analysis. Type of series: functional, cell-based. Put shortly: as §2
Series [14] relates to A549. Kind of series: Induction of apoptosis in human A549 cells assessed as late apoptotic cells at 8 uM after 24 hrs by Annexin-V-FITC/propidium iodide staining based flow cytometric method (reference value: 2.97%). The format is functional.
The test system of series [15] is A549. Kind of series: Induction of apoptosis in human A549 cells assessed as early apoptotic cells at 4 uM after 24 hrs by Annexin-V-FITC/propidium iodide staining based flow cytometric method (reference value: 1.43%). The format is functional.
For series [16], the system named is A549. Kind of series: Induction of apoptosis in human A549 cells assessed as late apoptotic cells at 2 uM after 24 hrs by Annexin-V-FITC/propidium iodide staining based flow cytometric method (reference value: 2.97%). The format is functional.
The test system of series [17] is A549. Kind of series: Induction of apoptosis in human A549 cells assessed as early apoptotic cells at 2 uM after 24 hrs by Annexin-V-FITC/propidium iodide staining based flow cytometric method (reference value: 1.43%). The format is functional.

Calls of active or inactive are those of the source. The calls are words filed in the database; no cut-off is given here.

Turning to `CC1(C)CC[C@]2(C(=O)NCCCC(=O)O)CC[C@]3(C)C(=CC[C@@H]4[C@@]5(C)CC[C@H](O)[C@@](C)(CO)[C@@H]5CC[C@]43C)[C@@H]2C1`, the IC50 (in the series with MCF7; in series [1]; in the series with A549 [2]; in the series with KB; in the series with MDA-MB-231) was more than 10 µM each time.

With `CC1(C)CC[C@]2(C(=O)NCCCCCC(=O)O)CC[C@]3(C)C(=CC[C@@H]4[C@@]5(C)CC[C@H](O)[C@@](C)(CO)[C@@H]5CC[C@]43C)[C@@H]2C1`, the IC50 (in the series with MCF7; in series [1]; in the series with A549 [2]; in the series with KB; in the series with MDA-MB-231) was more than 10 µM throughout.

In series [1], `CC(=O)O[C@H]1C(=O)[C@@]2(C)[C@H]([C@H](OC(=O)c3ccccc3)[C@]3(O)C[C@H](OC(=O)[C@H](O)[C@@H](NC(=O)c4ccccc4)c4ccccc4)C(C)=C1C3(C)C)[C@]1(OC(C)=O)CO[C@@H]1C[C@@H]2O` [PACLITAXEL] had an IC50 of 1.86 µM.

In the series on A549 [3], `C[C@@H]1O[C@@H](O[C@H]2[C@H](O[C@H]3CC[C@@]4(C)[C@@H](CC[C@]5(C)[C@@H]4C(=O)C=C4[C@@H]6CC(C)(C)CC[C@]6(C(=O)O)CC[C@]45C)[C@]3(C)CO)OC[C@H](O[C@@H]3O[C@H](CO)[C@@H](O)[C@H](O)[C@H]3O)[C@@H]2O)[C@H](O)[C@H](O)[C@H]1O` returned an IC50 of more than 10 µM. The HC50 at 1 h in series [4] is 239 µM.

In the series on A549 [3], `C[C@@H]1O[C@@H](O[C@H]2[C@H](O[C@H]3CC[C@@]4(C)[C@@H](CC[C@]5(C)[C@@H]4CC(=O)[C@@H]4[C@@H]6CC(C)(C)CC[C@]6(C(=O)O)CC[C@]45C)[C@]3(C)CO)OC[C@H](O[C@@H]3O[C@H](CO)[C@@H](O)[C@H](O)[C@H]3O)[C@@H]2O)[C@H](O)[C@H](O)[C@H]1O` registered an IC50 of more than 10 µM. Moreover, the HC50 at 1 h in series [4] came out at 73.1 µM.

As for `CC1(C)CC[C@]2(C(=O)NCC(=O)O)CC[C@]3(C)C(=CC[C@@H]4[C@@]5(C)CC[C@H](O)[C@@](C)(CO)[C@@H]5CC[C@]43C)[C@@H]2C1`, the IC50 (with MCF7; in series [1]; in the series with A549 [2]; with KB; with MDA-MB-231) was more than 10 µM each time.

In the series with A549 [3], `C[C@@H]1O[C@@H](O[C@H]2[C@H](O[C@H]3CC[C@@]4(C)[C@@H](CC[C@]5(C)[C@@H]4C(=O)C=C4[C@@H]6CC(C)(C)CC[C@]6(C(=O)NCC(=O)O)CC[C@]45C)[C@]3(C)CO)OC[C@H](O[C@@H]3O[C@H](CO)[C@@H](O)[C@H](O)[C@H]3O)[C@@H]2O)[C@H](O)[C@H](O)[C@H]1O` yielded an IC50 of more than 10 µM.

With `CC1(C)CC[C@]2(C(=O)O)CC[C@]3(C)C(=CC[C@@H]4[C@@]5(C)CC[C@H](O)[C@@](C)(CO)[C@@H]5CC[C@]43C)[C@@H]2C1` [HEDERAGENIN], the IC50 (with MCF7; in [1]; in the series with A549 [2]; in the series on KB; in the series with MDA-MB-231) was more than 10 µM in each case.

Take `CCOC(=O)CCCNC(=O)[C@]12CCC(C)(C)C[C@H]1C1=CC[C@@H]3[C@@]4(C)CC[C@H](OC(C)=O)[C@@](C)(COC(C)=O)[C@@H]4CC[C@@]3(C)[C@]1(C)CC2`: the Activity in the series with A549 [5] is 53.4%; in the series with A549 [6] it was 30.3%; with A549 [7], 61.1%; with MCF7, “Dose-dependent effect”; in the series with A549 [11], 68.4%; in the series filed under Homo sapiens, “Dose-dependent effect”. The Activity in the series on A549 [12] was 4.4%; in the series with A549 [2] it was “Dose-dependent effect”; in the series with A549 [14], 4.87%; with A549 [15], 26.5%; in the series with KB, “Dose-dependent effect”; in the series on MDA-MB-231 it was “Dose-dependent effect”. Further, the Activity in the series on A549 [16] came out at 3.8%; in the series on A549 [17] it was 14.8%. Also, the result in the series with A549 [8], with A549 [9], in the series on A549 [10] and with A549 [13] was Active. In addition, the IC50 in the series on MCF7 worked out at 8.6 µM; in series [1], 5.1 µM; in the series on A549 [2], 2.8 µM; in the series with KB it was 3.6 µM. For the same molecule, the HC50 at 1 h in [4] is more than 500 µM.

Consider `C[C@@H]1O[C@@H](O[C@H]2[C@H](O[C@H]3CC[C@@]4(C)[C@@H](CC[C@]5(C)[C@@H]4CC=C4[C@@H]6CC(C)(C)CC[C@]6(C(=O)O)CC[C@]45C)[C@]3(C)CO)OC[C@H](O[C@@H]3O[C@H](CO)[C@@H](O)[C@H](O)[C@H]3O)[C@@H]2O)[C@H](O)[C@H](O)[C@H]1O` [HEDERACOLCHISIDE A], for which the IC50 with A549 [3] is 6 µM.

On to `CCOC(=O)CCCCCNC(=O)[C@]12CCC(C)(C)C[C@H]1C1=CC[C@@H]3[C@@]4(C)CC[C@H](OC(C)=O)[C@@](C)(COC(C)=O)[C@@H]4CC[C@@]3(C)[C@]1(C)CC2`, for which the concentration for half-maximal inhibition (IC50) with MCF7 was more than 10 µM; in series [1], more than 10 µM; with A549 [2] it was 5.1 µM; with KB it was 6.9 µM.

In the series with A549 [3], `C[C@@H]1O[C@@H](O[C@H]2[C@H](O[C@H]3CC[C@@]4(C)[C@@H](CC[C@]5(C)[C@@H]4CC(=O)[C@]46OC(=O)[C@@]7(CCC(C)(C)C[C@H]74)CC[C@@]56C)[C@]3(C)CO)OC[C@H](O[C@@H]3O[C@H](CO)[C@@H](O)[C@H](O)[C@H]3O)[C@@H]2O)[C@H](O)[C@H](O)[C@H]1O` returned an IC50 of more than 10 µM. In addition, the HC50 at 1 h in [4] was determined as 290 µM.

Consider `CC(=O)OC[C@@]1(C)[C@@H]2CC[C@]3(C)[C@H](CC=C4[C@@H]5CC(C)(C)CC[C@]5(C(=O)O)CC[C@]43C)[C@@]2(C)CC[C@@H]1OC(C)=O`, for which the IC50 in the series on MCF7 was more than 10 µM; in series [1], 8.5 µM; in the series with A549 [2], 6.2 µM; with KB, 7.4 µM; with MDA-MB-231, more than 10 µM.

Consider `CCOC(=O)CNC(=O)[C@]12CCC(C)(C)C[C@H]1C1=CC[C@@H]3[C@@]4(C)CC[C@H](OC(C)=O)[C@@](C)(COC(C)=O)[C@@H]4CC[C@@]3(C)[C@]1(C)CC2`, for which the half-inhibitory concentration (IC50) with MCF7 was 7.7 µM; in series [1], 4.9 µM; in the series with A549 [2], 4.6 µM; in the series with KB, 4.2 µM; in the series with MDA-MB-231, 5.5 µM.

Regarding `C[C@@H]1O[C@@H](O[C@H]2[C@H](O[C@H]3CC[C@@]4(C)[C@@H](CC[C@]5(C)[C@@H]4C[C@H](O)[C@]46OC(=O)[C@@]7(CCC(C)(C)C[C@H]74)CC[C@]65C)[C@]3(C)CO)OC[C@H](O[C@@H]3O[C@H](CO)[C@@H](O)[C@H](O)[C@H]3O)[C@@H]2O)[C@H](O)[C@H](O)[C@H]1O`, the IC50 in the series with A549 [3] was more than 10 µM. Moreover, the HC50 at 1 h in [4] was 308 µM.

(Values after ChEMBL document CHEMBL4138167, “Cytotoxicity, Hemolytic Toxicity, and Mechanism of Action of Pulsatilla Saponin D and Its Synthetic Derivatives” (J Nat Prod, 2018).)
